Source: paper PMC5542026 (Cell, 2017)
≈ marks a conversion by molar mass, not a printed value. *1 amine or outer side, *2 acyl side, *3 side chain or, on linkers, in order; H or OH if unused. Where a SMILES comes first, the peptide text is derived from it. Bridges are numbered along the chain shown (N, C = ends). [ ]: non-standard residue; d: D form. The star is where a group is joined. X2 = C[C@H](Oc1ccc([C@H](N[*:1])C(=O)[*:2])cc1)[C@@]1(/C=C/C(=O)[*:3])CO1; X1 = CC(C)[C@H](O)[C@H](C)C(=O)*; aIle = CC[C@@H](C)[C@H](N)C(=O)O; dNMeF = CN[C@H](Cc1ccccc1)C(=O)O; aThr = C[C@H](O)[C@H](N)C(=O)O

How the values were obtained:
S. pyogenes ATCC 12344 = assay: Broth-microdilution MIC, wild-type parent; type: cell-based; conditions: Todd Hewitt broth, 16 h, growth inhibited by >90%
E. coli strain D21f2tolC [1] = assay: Broth-microdilution MIC, wild-type parent; type: cell-based; conditions: LB broth, 16 h, growth inhibited by >90%
bacterial RNAP = bacterial RNAP (Escherichia coli, UniProt P0A8T7+P0A8V2); assay: RNAP-inhibitory activity in vitro; type: biochemical, E. coli; S. aureus; B. subtilis; conditions: read-out: IC50, inhibition of bacterial RNAP
human serum proteins = assay: Growth-curve assays in absence and presence of 30% human serum; type: in vitro ADME
S. pyogenes C203 = assay: Mouse Streptococcus pyogenes peritonitis model; type: in vivo
Outline: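 Female ICR mice (23–25 g) were acclimatised for one week at 23±2°C and 55±10% humidity. They were infected intraperitoneally with 4×10^3 cfu S. pyogenes C203 in 0.5 ml saline containing 1% peptone. Groups of eight, randomised and unblinded, received 2.5-fold test compound dilutions in 5% dextrose by one of three regimens: i.v. at 10 min and 6 h (total 3.2–50 mg/kg); single i.v. at 10 min; or single s.c. at 10 min (each total 1.024–40 mg/kg).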

[2] = tested on: S. pyogenes Rif-resistant mutants; assay: Cross-resistance of Rif-resistant mutants to PUM; type: cell-based; conditions: Figs. 1B–C,E
Outline: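 S. pyogenes mutants were selected on Todd Hewitt agar with rifampicin at 0.1–2 μg/ml (1–16x MIC) and sequenced. Thirteen mutants and the isogenic wild-type parent were grown in Todd Hewitt broth at 37°C in 7% CO2/6% O2/4% H2/83% N2 to OD600 0.4–0.8. They were tested by broth microdilution with a 2-fold test compound series (0 or 1.56–100 μg/ml) for 16 h at 37°C. MIC was taken at >90% growth inhibition.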

[3] = tested on: S. pyogenes strain L49 or S. pneumoniae strain L44; assay: Checkerboard interaction assays PUM + Rif; type: cell-based; conditions: FICI
[4] = tested on: S. pyogenes strain ATCC 12344; assay: Spontaneous resistance rate, Luria-Delbrück fluctuation assays; type: cell-based; conditions: compared with Rif
Outline: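 Luria-Delbrück fluctuation assay. ~1×10^9 cfu S. pyogenes ATCC 12344 per plate were plated on Todd Hewitt agar (1.5% agar) containing 64 or 128 μg/ml test compound, or 1 or 2 μg/ml rifampicin. Colonies were counted after 24 h at 37°C, with at least six independent determinations each.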

E. coli strain D21f2tolC [5] = assay: MIC on LB agar; type: cell-based; conditions: E. coli D21f2tolC plated on LB agar
[6] = tested on: S. pyogenes and E. coli resistant mutants; assay: Cross-resistance between PUM and Lpm, Myx, Stl, CBR703, Sal; type: cell-based
[7] = tested on: E. coli GE-resistant mutants; assay: Cross-resistance of GE-resistant mutants to PUM; type: cell-based
[8] = tested on: Staphylococcus simulans strain M22; assay: Effects on macromolecular synthesis; type: cell-based; conditions: PUM 100–200 μM
Outline: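 Staphylococcus simulans M22 was grown in 0.5x Mueller Hinton II broth at 37°C with shaking to OD600 0.5, then diluted to OD600 0.1–0.2. [2-14C]-thymidine was added at 6 kBq/ml for 15 min, and the culture was split. One half received test compound (final 100–200 μM). Samples taken at 0, 10, 20 and 40 min were quenched in ice-cold 10% TCA/1 M NaCl and held 30–60 min on ice.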

[9] = target: T1, E. coli RNAP σ^70 holoenzyme (Escherichia coli, UniProt P0A8T7+P0A8V2); assay: Formation of RNAP-promoter open complex; type: biochemical; conditions: 500 μM PUM
E. coli RNAP [10] = target: T2, E. coli RNAP (Escherichia coli, UniProt P0A8T7+P0A8V2); assay: Nucleotide addition in transcription initiation; type: biochemical; conditions: 500 μM PUM
Outline: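 Run per an earlier published protocol, labelled with 5 μM [α32P]UTP (3 Bq/fmol). Reactions contained no inhibitor, the test compound, 2 μM rifampicin or 100 μM lipiarmycin.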

E. coli RNAP [11] = target: T2, E. coli RNAP; assay: Nucleotide addition in transcription elongation; type: biochemical; conditions: 500 μM PUM
Outline: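 Run per an earlier published protocol. Reactions contained no inhibitor, the test compound, 2 μM rifampicin or 100 μM lipiarmycin as comparator.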

[12] = target: T1, E. coli RNAP σ^70 holoenzyme; assay: Nucleotide addition at elevated NTP concentrations; type: biochemical; conditions: 6 μM PUM; 10–500 μM varied NTP
[13] = target: T1, E. coli RNAP σ^70 holoenzyme; assay: Nucleotide addition on standard and U-less cassette templates; type: biochemical; conditions: standard vs U-less cassette template; 0–20 μM PUM
E. coli RNAP core enzyme = E. coli RNAP core enzyme (Escherichia coli, UniProt P0A8T7+P0A8V2); assay: Single-nucleotide-addition reactions; type: biochemical; conditions: 25 μM PUM; 2.5 μM NTPs
Outline: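 Elongation complexes were assembled on nucleic-acid scaffolds, annealed 5 min at 95°C and step-cooled to 4°C in 5 mM Tris-HCl pH 7.7, 200 mM NaCl, 10 mM MgCl2. Steps at 37°C: 10 min preincubation, 5 min with compound (0 or 25 μM), 5 min with single NTP.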

[14] = target: T1, E. coli RNAP σ^70 holoenzyme; assay: Multiple-nucleotide-addition reactions; type: biochemical; conditions: 10 μM NTPs
[15] = tested on: S. pyogenes PUM-resistant mutants; assay: Resistance levels of spontaneous PUM-resistant mutants; type: cell-based; conditions: substitutions at β residues 565, 681, and 684, and β′ residue 786
[16] = tested on: E. coli D21f2tolC with plasmid-encoded RNAP β/β′ derivatives; assay: E. coli plasmid-based resistance assay; type: cell-based; conditions: substitutions β565 Glu→Gly and β681 Met→Lys
Outline: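 E. coli transformants were grown from single colonies in LB with 200 μg/ml ampicillin at 37°C with shaking to OD600 0.4–0.8. They were induced with 1 mM IPTG for 1 h. About 2×10^5 cells were added to wells holding a 2-fold dilution series of test compound in the same medium (final 0 or 25–4000 μg/ml) and incubated 16 h at 37°C with shaking.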

[17] = target: [565Glu→Asp]β-RNAP σ^70 holoenzyme (Escherichia coli, UniProt P0A8T7+P0A8V2, E565D); assay: Fluorescence-detected transcription assay, mutant RNAP; type: biochemical, E. coli

lipiarmycin A3
MICwild-type (S. pyogenes ATCC 12344): 6.25 µg/mL | MICwild-type (E. coli strain D21f2tolC [1]): 1.56 µg/mL

CCCC/C(C)=C/C=C(\C)C(=O)c1c(O)cc([C@H](C)CC/C=C/NC(=O)OC)oc1=O [myxopyronin B]
MICwild-type (S. pyogenes ATCC 12344): 6.25 µg/mL | MICwild-type (E. coli strain D21f2tolC [1]): 0.20 µg/mL

NC(=O)CC[C@@H](C(=O)NC[C@H]1O[C@@H](c2c[nH]c(=O)[nH]c2=O)[C@H](O)[C@@H]1O)N(O)C(=O)CN=C(N)N [PUM, pseudouridimycin]
IC50 (bacterial RNAP): 100 nM | antibacterial activity in absence versus presence of human serum (human serum proteins; 30% human serum, Fig. 1C rows 1–4): Identical results | unbound fraction (human serum proteins; human serum proteins, inferred from 30% human serum assays): ~ 100% | ED50 (dose yielding 50% survival at 7 days) (S. pyogenes C203): 9 mg/kg | cross-resistance with Rif [2]: no cross-resistance | antibacterial activity when co-administered with Rif [3]: additive antibacterial activity | spontaneous resistance rates [4]: an order-of-magnitude lower than those of Rif | MICwild-type (S. pyogenes ATCC 12344): 6.25 µg/mL | MICwild-type (E. coli strain D21f2tolC [1]): 400 µg/mL | MIC under these conditions (E. coli strain D21f2tolC [5]): ~800 µg/mL (≈ 1640 µM) | cross-resistance with Lpm, Myx, Stl, CBR703, and Sal [6]: does not exhibit cross-resistance | cross-resistance with GE [7]: partial cross-resistance | effect on DNA synthesis ([14C]-thymidine incorporation) [8]: little or no inhibition of DNA synthesis | effect on RNA synthesis ([3H]-uridine incorporation) [8]: rapid and strong inhibition of RNA synthesis | effect on protein synthesis ([14C]-isoleucine incorporation) [8]: slower and weaker inhibition of protein synthesis | effect on formation of catalytically-competent RNAP-promoter open complex, RPo [9]: Absence of inhibition | effect on nucleotide addition in transcription initiation (E. coli RNAP [10]): Inhibition by PUM of nucleotide addition in transcription initiation | effect on nucleotide addition in transcription elongation (E. coli RNAP [11]): Inhibition by PUM of nucleotide addition in transcription elongation | effect of high NTP concentrations on transcription inhibition [12]: high concentrations of UTP–but not high concentrations of GTP, ATP, or CTP–overcome transcription inhibition by PUM | template dependence of transcription inhibition [13]: inhibits transcription only on templates that direct incorporation of U | nucleotide specificity of inhibition, single-nucleotide addition (E. coli RNAP core enzyme): inhibits incorporation of U, but not G, A, or C | nucleotide specificity of inhibition, multiple-nucleotide addition [14]: inhibits incorporation of U, but not G, A, or C | PUM-resistance (MIC/MICwild-type) [15]: ≥ 4 x | resistance (MIC/MICwild-type) [16]: ≥ 4 x | inhibition of purified RNAP containing β565 Glu→Asp [17]: PUM-resistant phenotype

GE23077
MICwild-type (E. coli strain D21f2tolC [1]): 500 µg/mL

CO[C@H]1/C=C/O[C@@]2(C)Oc3c(C)c(O)c4c(O)c(c(/C=N/N5CCN(C)CC5)c(O)c4c3C2=O)NC(=O)/C(C)=C\C=C\[C@H](C)[C@H](O)[C@@H](C)[C@@H](O)[C@@H](C)[C@H](OC(C)=O)[C@@H]1C [Rif, rifampin]
MICwild-type (S. pyogenes ATCC 12344): 0.098 µg/mL | MICwild-type (E. coli strain D21f2tolC [1]): 0.20 µg/mL

CNC(=O)[C@@H](C)[C@H]1C(=O)/C(=C(O)/C=C/C(C)=C/[C@@H](C)[C@H]2O[C@@]3(C)O[C@H](C=C[C@@]34CO4)[C@@H]2C)C(=O)N1[C@@H]1CC[C@H](O)[C@H](C)O1 [streptolydigin]
MICwild-type (S. pyogenes ATCC 12344): 3.13 µg/mL | MICwild-type (E. coli strain D21f2tolC [1]): 3.13 µg/mL

ONC(=Nc1ccccc1)c1cccc(C(F)(F)F)c1 [CBR703]
MICwild-type (E. coli strain D21f2tolC [1]): 6.25 µg/mL

CC[C@@H](C)[C@@H]1NC(=O)[C@H](NC(=O)[C@@H](C)[C@@H](O)C(C)C)[C@H](C)OC(=O)[C@H]2COC(=O)CNC(=O)/C=C/[C@@]3(CO3)[C@H](C)Oc3ccc(cc3)[C@H](NC1=O)C(=O)N(C)[C@H](Cc1ccccc1)C(=O)N[C@@H]([C@H](C)O)C(=O)N2 [salinamide A] (X1-[dT][aIle][X2][dNMeF][aThr][dS]; ester 1-C; linker 3-6 via G)
MICwild-type (E. coli strain D21f2tolC [1]): 0.049 µg/mL
